Values after ≈ are worked out from the molar mass of the structure shown.
Assays:
Format in all cases: functional
Staphylococcus aureus [1] = assay: Antibacterial activity against Staphylococcus aureus ATCC 25923 by broth dilution method
Procedure, shortened: (§1)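 MIC by twofold serial broth dilution. Compounds were dissolved in DMSO at 1.6 mg/mL as stock. Dilutions in Mueller–Hinton broth and Sabouraud dextrose broth ran from 800 down to 0.78. Inoculated broth containing DMSO alone at the same dilutions served as control. Gentamycin and griseofulvin were the reference drugs.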

Pseudomonas aeruginosa [2] = assay: Antibacterial activity against Pseudomonas aeruginosa ATCC 10145 by broth dilution method
Procedure, shortened: (§2)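 MIC by twofold serial broth dilution. Compounds were dissolved in DMSO as a 1.6 mg/mL stock and diluted in Mueller-Hinton broth or Sabouraud dextrose broth to 800, 400, 200, 100, 50, 25, 12.5, 6.25, 3.12, 1.56 and 0.78. A control of inoculated broth with DMSO alone at the same dilutions was included. Gentamycin and griseofulvin served as reference drugs.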

Bacillus subtilis [3] = assay: Antibacterial activity against Bacillus subtilis ATCC 6633 by broth dilution method; procedure, shortened: as §2
Escherichia coli [4] = assay: Antibacterial activity against Escherichia coli ATCC 23556 by broth dilution method; procedure, shortened: as §1
Aspergillus fumigatus [5] = assay: Antifungal activity against Aspergillus fumigatus ATCC 96918 by broth dilution method; procedure, shortened: as §1
Penicillium italicum [6] = assay: Antifungal activity against Penicillium italicum ATCC 48114 by broth dilution method; procedure, shortened: as §1
[7] = system: Syncephalastrum racemosum; assay: Antifungal activity against Syncephalastrum racemosum ATCC 18192 by broth dilution method; procedure, shortened: as §1
Candida albicans [8] = assay: Antimicrobial activity against Candida albicans ATCC 14053 by broth dilution method; procedure, shortened: as §1
Aspergillus fumigatus [9] = assay: Antifungal activity against Aspergillus fumigatus ATCC 96918 at 1 mg/mL by diffusion agar method; conditions: read-out: IZ
Procedure, shortened: (§3)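 Agar diffusion. Compounds and standard drugs were dissolved in DMSO at 5 mg/mL and diluted to 5, 2.5 and 1 mg/mL. Hundred microlitres of each concentration was applied. Inhibition was scored against the control: 0.1–0.5 cm beyond control = +, 0.6–1.0 cm = ++, 1.0–1.5 cm = +++, 0 = not detected.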

Aspergillus fumigatus [10] = assay: Antifungal activity against Aspergillus fumigatus ATCC 96918 at 2.5 mg/mL by diffusion agar method; conditions: read-out: IZ; procedure, shortened: as §3
Aspergillus fumigatus [11] = assay: Antifungal activity against Aspergillus fumigatus ATCC 96918 at 5 mg/mL by diffusion agar method; conditions: read-out: IZ; procedure, shortened: as §3
Penicillium italicum [12] = assay: Antifungal activity against Penicillium italicum ATCC 48114 at 2.5 mg/mL by diffusion agar method; conditions: read-out: IZ; procedure, shortened: as §3
Penicillium italicum [13] = assay: Antifungal activity against Penicillium italicum ATCC 48114 at 5 mg/mL by diffusion agar method; conditions: read-out: IZ; procedure, shortened: as §3
[14] = system: Syncephalastrum racemosum; assay: Antifungal activity against Syncephalastrum racemosum ATCC 18192 at 5 mg/mL by diffusion agar method; conditions: read-out: IZ; procedure, shortened: as §3
[15] = system: Syncephalastrum racemosum; assay: Antifungal activity against Syncephalastrum racemosum ATCC 18192 at 2.5 mg/mL by diffusion agar method; conditions: read-out: IZ; procedure, shortened: as §3
Staphylococcus aureus [16] = assay: Antibacterial activity against Staphylococcus aureus ATCC 25923 at 1 mg/mL by diffusion agar method; conditions: read-out: IZ; procedure, shortened: as §3
Staphylococcus aureus [17] = assay: Antibacterial activity against Staphylococcus aureus ATCC 25923 at 2.5 mg/mL by diffusion agar method; conditions: read-out: IZ; procedure, shortened: as §3
Staphylococcus aureus [18] = assay: Antibacterial activity against Staphylococcus aureus ATCC 25923 at 5 mg/mL by diffusion agar method; conditions: read-out: IZ; procedure, shortened: as §3
Pseudomonas aeruginosa [19] = assay: Antibacterial activity against Pseudomonas aeruginosa ATCC 10145 at 5 mg/mL by diffusion agar method; conditions: read-out: IZ; procedure, shortened: as §3
Pseudomonas aeruginosa [20] = assay: Antibacterial activity against Pseudomonas aeruginosa ATCC 10145 at 2.5 mg/mL by diffusion agar method; conditions: read-out: IZ; procedure, shortened: as §3
Pseudomonas aeruginosa [21] = assay: Antibacterial activity against Pseudomonas aeruginosa ATCC 10145 at 1 mg/mL by diffusion agar method; conditions: read-out: IZ; procedure, shortened: as §3
Bacillus subtilis [22] = assay: Antibacterial activity against Bacillus subtilis ATCC 6633 at 1 mg/mL by diffusion agar method; conditions: read-out: IZ; procedure, shortened: as §3
Bacillus subtilis [23] = assay: Antibacterial activity against Bacillus subtilis ATCC 6633 at 2.5 mg/mL by diffusion agar method; conditions: read-out: IZ; procedure, shortened: as §3
Bacillus subtilis [24] = assay: Antibacterial activity against Bacillus subtilis ATCC 6633 at 5 mg/mL by diffusion agar method; conditions: read-out: IZ; procedure, shortened: as §3
Escherichia coli [25] = assay: Antibacterial activity against Escherichia coli ATCC 23556 at 2.5 mg/mL by diffusion agar method; conditions: read-out: IZ; procedure, shortened: as §3
Escherichia coli [26] = assay: Antibacterial activity against Escherichia coli ATCC 23556 at 5 mg/mL by diffusion agar method; conditions: read-out: IZ; procedure, shortened: as §3
Penicillium italicum [27] = assay: Antifungal activity against Penicillium italicum ATCC 48114 at 1 mg/mL by diffusion agar method; conditions: read-out: IZ; procedure, shortened: as §3
[28] = system: Syncephalastrum racemosum; assay: Antifungal activity against Syncephalastrum racemosum ATCC 18192 at 1 mg/mL by diffusion agar method; conditions: read-out: IZ; procedure, shortened: as §3
Candida albicans [29] = assay: Antimicrobial activity against Candida albicans ATCC 14053 at 1 mg/mL by diffusion agar method; conditions: read-out: IZ; procedure, shortened: as §3
Candida albicans [30] = assay: Antimicrobial activity against Candida albicans ATCC 14053 at 2.5 mg/mL by diffusion agar method; conditions: read-out: IZ; procedure, shortened: as §3
Candida albicans [31] = assay: Antimicrobial activity against Candida albicans ATCC 14053 at 5 mg/mL by diffusion agar method; conditions: read-out: IZ; procedure, shortened: as §3
Escherichia coli [32] = assay: Antibacterial activity against Escherichia coli ATCC 23556 at 1 mg/mL by diffusion agar method; conditions: read-out: IZ; procedure, shortened: as §3

Q: Which results are given for GENTAMICIN?
A: MIC (Staphylococcus aureus [1]): 3.12 µg/mL; MIC (Pseudomonas aeruginosa [2]): 12.5 µg/mL; MIC (Bacillus subtilis [3]): 1.56 µg/mL; MIC (Escherichia coli [4]): 12.5 µg/mL

Q: With `COC1=CC(=O)C[C@@H](C)[C@]12Oc1c(Cl)c(OC)cc(OC)c1C2=O` [GRISEOFULVIN] as the molecule, how does the MIC (Aspergillus fumigatus [5]) read?
A: 50 µg/mL (≈ 142 µM)

Q: And the MIC (Penicillium italicum [6])?
A: 50 µg/mL (≈ 142 µM)

Q: And the MIC [7]?
A: 50 µg/mL (≈ 142 µM)

Q: What about the MIC (Candida albicans [8]) of the same molecule?
A: 50 µg/mL (≈ 142 µM)

Q: For `CC(=O)O[C@@H]1[C@@H](OC(C)=O)[C@H](Sc2nnc3sc(-c4ccc(Cl)cc4)nn23)OC[C@@H]1OC(C)=O`, which zone of inhibition at 1000 µg/mL (Aspergillus fumigatus [9]) is on record?
A: 1 mm

Q: What about the zone of inhibition at 2500 µg/mL (Aspergillus fumigatus [10]) of the same molecule?
A: 1 mm

Q: And the zone of inhibition at 5000 µg/mL (Aspergillus fumigatus [11])?
A: 1 mm

Q: And the zone of inhibition at 2500 µg/mL (Penicillium italicum [12])?
A: 1 mm

Q: What about the zone of inhibition at 5000 µg/mL (Penicillium italicum [13]) of the same molecule?
A: 1 mm

Q: What about the zone of inhibition at 5000 µg/mL [14] of the same molecule?
A: 1 mm

Q: What about the zone of inhibition at 2500 µg/mL [15] of the same molecule?
A: 1 mm

Q: What about the zone of inhibition at 1000 µg/mL (Staphylococcus aureus [16]) of the same molecule?
A: 1 mm

Q: And the zone of inhibition at 2500 µg/mL (Staphylococcus aureus [17])?
A: 1 mm

Q: What about the zone of inhibition at 5000 µg/mL (Staphylococcus aureus [18]) of the same molecule?
A: 1 mm

Q: And the zone of inhibition at 5000 µg/mL (Pseudomonas aeruginosa [19])?
A: 1 mm

Q: What about the zone of inhibition at 2500 µg/mL (Pseudomonas aeruginosa [20]) of the same molecule?
A: 1 mm

Q: What about the zone of inhibition at 1000 µg/mL (Pseudomonas aeruginosa [21]) of the same molecule?
A: 1 mm

Q: And the zone of inhibition at 1000 µg/mL (Bacillus subtilis [22])?
A: 1 mm

Q: What about the zone of inhibition at 2500 µg/mL (Bacillus subtilis [23]) of the same molecule?
A: 1 mm

Q: What about the zone of inhibition at 5000 µg/mL (Bacillus subtilis [24]) of the same molecule?
A: 1 mm

Q: What about the zone of inhibition at 2500 µg/mL (Escherichia coli [25]) of the same molecule?
A: 1 mm

Q: What about the zone of inhibition at 5000 µg/mL (Escherichia coli [26]) of the same molecule?
A: 1 mm

Q: What about the MIC (Aspergillus fumigatus [5]) of the same molecule?
A: 25 µg/mL (≈ 47.4 µM)

Q: What about the MIC (Penicillium italicum [6]) of the same molecule?
A: 1600 µg/mL (≈ 3040 µM)

Q: And the MIC [7]?
A: 1600 µg/mL (≈ 3040 µM)

Q: What about the MIC (Staphylococcus aureus [1]) of the same molecule?
A: 25 µg/mL (≈ 47.4 µM)

Q: What about the MIC (Pseudomonas aeruginosa [2]) of the same molecule?
A: 12.5 µg/mL (≈ 23.7 µM)

Q: And the MIC (Bacillus subtilis [3])?
A: 25 µg/mL (≈ 47.4 µM)

Q: And the MIC (Escherichia coli [4])?
A: 1600 µg/mL (≈ 3040 µM)

Q: `CC(=O)O[C@@H]1[C@@H](OC(C)=O)[C@H](n2nc3sc(-c4ccc(Cl)cc4)nn3c2=S)OC[C@@H]1OC(C)=O` was tested. Which zone of inhibition at 5000 µg/mL (Penicillium italicum [13]) did it give?
A: 1 mm

Q: And the zone of inhibition at 5000 µg/mL (Staphylococcus aureus [18])?
A: 1 mm

Q: And the zone of inhibition at 5000 µg/mL (Escherichia coli [26])?
A: 1 mm

Q: And the MIC (Penicillium italicum [6])?
A: > 1600 µg/mL

Q: What about the MIC (Staphylococcus aureus [1]) of the same molecule?
A: > 1600 µg/mL

Q: What about the MIC (Escherichia coli [4]) of the same molecule?
A: > 1600 µg/mL

Q: Which zone of inhibition at 1000 µg/mL (Aspergillus fumigatus [9]) does the source give for `CN(C/C=C/C#CC(C)(C)C)Cc1cccc2ccccc12` [TERBINAFINE] here?
A: 6 mm

Q: And the zone of inhibition at 2500 µg/mL (Aspergillus fumigatus [10])?
A: 10 mm

Q: And the zone of inhibition at 5000 µg/mL (Aspergillus fumigatus [11])?
A: 10 mm

Q: And the zone of inhibition at 1000 µg/mL (Penicillium italicum [27])?
A: 6 mm

Q: And the zone of inhibition at 2500 µg/mL (Penicillium italicum [12])?
A: 10 mm

Q: What about the zone of inhibition at 5000 µg/mL (Penicillium italicum [13]) of the same molecule?
A: 10 mm

Q: And the zone of inhibition at 5000 µg/mL [14]?
A: 10 mm

Q: And the zone of inhibition at 2500 µg/mL [15]?
A: 10 mm

Q: What about the zone of inhibition at 1000 µg/mL [28] of the same molecule?
A: 10 mm

Q: Which zone of inhibition at 1000 µg/mL (Candida albicans [29]) does the source give for `O=C(N[C@H](CO)[C@H](O)c1ccc([N+](=O)[O-])cc1)C(Cl)Cl` [CHLORAMPHENICOL] here?
A: 6 mm

Q: What about the zone of inhibition at 2500 µg/mL (Candida albicans [30]) of the same molecule?
A: 6 mm

Q: And the zone of inhibition at 5000 µg/mL (Candida albicans [31])?
A: 6 mm

Q: And the zone of inhibition at 1000 µg/mL (Staphylococcus aureus [16])?
A: 6 mm

Q: And the zone of inhibition at 2500 µg/mL (Staphylococcus aureus [17])?
A: 6 mm

Q: And the zone of inhibition at 5000 µg/mL (Staphylococcus aureus [18])?
A: 6 mm

Q: And the zone of inhibition at 5000 µg/mL (Pseudomonas aeruginosa [19])?
A: 10 mm

Q: And the zone of inhibition at 2500 µg/mL (Pseudomonas aeruginosa [20])?
A: 10 mm

Q: What about the zone of inhibition at 1000 µg/mL (Pseudomonas aeruginosa [21]) of the same molecule?
A: 6 mm

Q: What about the zone of inhibition at 1000 µg/mL (Bacillus subtilis [22]) of the same molecule?
A: 6 mm

Q: What about the zone of inhibition at 2500 µg/mL (Bacillus subtilis [23]) of the same molecule?
A: 10 mm

Q: And the zone of inhibition at 5000 µg/mL (Bacillus subtilis [24])?
A: 10 mm

Q: What about the zone of inhibition at 1000 µg/mL (Escherichia coli [32]) of the same molecule?
A: 6 mm

Q: What about the zone of inhibition at 2500 µg/mL (Escherichia coli [25]) of the same molecule?
A: 6 mm

Q: And the zone of inhibition at 5000 µg/mL (Escherichia coli [26])?
A: 6 mm

Source: ChEMBL document CHEMBL1147959, “N- and S-alpha-l-arabinopyranosyl[1,2,4]triazolo[3,4-b][1,3,4]thiadiazoles. First synthesis and biological evaluation” (2007)
